Three compounds from ChEMBL document CHEMBL1155297, “Synthesis, antimicrobial and antioxidant activities of substituted pyrazoles, isoxazoles, pyrimidine and thioxopyrimidine derivatives” (2009) can be followed below.

Holding throughout (format): functional
For assay [1], the system named is Fusarium solani. As to the kind of experiment: Antifungal activity against Fusarium solani NCIM 1330 after 48 hrs by microdilution susceptibility method. The conditions noted are these: NCIM 1330, 48 h. The essentials:
(§1)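 Broth microdilution MIC; fungal suspensions were inoculated into wells containing compound dissolved in DMSO. Incubation was at 36 °C for 48 h. MIC was recorded as the lowest concentration with no turbidity. Ketoconazole was the reference antifungal.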
(In general: In broth dilution the organism is exposed to a series of concentrations in liquid medium.)

For assay [2], the system named is Aspergillus niger. As to the kind of experiment: Antifungal activity against Aspergillus niger NCIM 596 at 200 ug/disk after 48 hrs by agar disk diffusion method. The conditions noted are these: NCIM 596, 48 h, read-out: IZ. The method in brief:
(§2)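 Fungal disc diffusion on nutrient agar plates pre-inoculated with each fungus. 6 mm sterile paper discs carried the compound in DMSO at the stated amount per disc. Plates were held at 37 °C, and inhibition-zone diameter was measured after 48 h. Values are the mean of three independent triplicate readings.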
A general note: In agar diffusion tests the substance spreads into inoculated agar from a disc or well.

For assay [3], the system named is Aspergillus niger. Kind of assay: Antifungal activity against Aspergillus niger NCIM 596 after 48 hrs by microdilution susceptibility method. The conditions noted are these: NCIM 596, 48 h. The method in brief: as §1
Assay [4] concerns Aspergillus niger. As to the kind of experiment: Antifungal activity against Aspergillus niger NCIM 596 at 100 ug/disk after 48 hrs by agar disk diffusion method. The conditions noted are these: NCIM 596, 48 h, read-out: IZ. The essentials:
as §2

Assay [5] concerns Staphylococcus aureus. As to the kind of experiment: Antibacterial activity against Staphylococcus aureus NCIM 5021 after 24 hrs by microdilution susceptibility method. The conditions noted are these: NCIM 5021, 24 h. The essentials: (§3)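 MIC by microdilution susceptibility; compounds in DMSO, bacterial suspensions inoculated into wells. Incubation was at 36 °C for 24 h. MIC is the lowest compound concentration showing no turbidity. Chloramphenicol served as reference antibacterial.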

Assay [6] relates to Staphylococcus aureus. Kind of assay: Antibacterial activity against Staphylococcus aureus NCIM 5021 at 100 ug/disk after 24 hrs by agar disk diffusion method. Particulars: NCIM 5021, 24 h, read-out: IZ. The essentials:
(§4)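 Agar disc diffusion on nutrient agar plates pre-inoculated with each bacterium. Sterile 6 mm filter-paper discs were moistened with compound in DMSO at the stated per-disc amount. Plates were incubated at 37 °C, and the growth-inhibition zone diameter was read after 24 h. Each determination was run in triplicate, and the mean of three independent readings is reported.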

Assay [7] relates to Curvularia lunata. As to the kind of experiment: Antifungal activity against Curvularia lunata NCIM 716 at 100 ug/disk after 48 hrs by agar disk diffusion method. The conditions noted are these: NCIM 716, 48 h, read-out: IZ. The essentials: as §2
Assay [8] has as its system Curvularia lunata. As to the kind of experiment: Antifungal activity against Curvularia lunata NCIM 716 at 200 ug/disk after 48 hrs by agar disk diffusion method. Particulars: NCIM 716, 48 h, read-out: IZ. The essentials:
as §2

Assay [9] can be described thus: Antioxidant activity assessed as nitric oxide production at 100 uM after 120 mins by Griess reagent method. The method in brief: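 Nitric oxide assay with Griess read-out. At intervals, 0.5 ml of incubation solution was mixed with 0.5 ml Griess reagent (1% sulfanilamide, 0.1% N-naphthylethylenediamine dihydrochloride, 2% o-phosphoric acid in water). The control received an equal amount of solvent and was handled identically.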
In general terms: The Griess reaction detects nitrite, a stable product of nitric oxide.

Assay [10] relates to Klebsiella pneumoniae. As to the kind of experiment: Antibacterial activity against Klebsiella pneumoniae NCIM 2957 at 100 ug/disk after 24 hrs by agar disk diffusion method. Particulars: NCIM 2957, 24 h, read-out: IZ. The method in brief: as §4
The test system of assay [11] is Bacillus subtilis. Kind of assay: Antibacterial activity against Bacillus subtilis NCIM 2063 at 200 ug/disk after 24 hrs by agar disk diffusion method. The conditions noted are these: NCIM 2063, 24 h, read-out: IZ. The essentials:
as §4

Assay [12] deals with Fusarium solani. Kind of assay: Antifungal activity against Fusarium solani NCIM 1330 at 200 ug/disk after 48 hrs by agar disk diffusion method. The conditions noted are these: NCIM 1330, 48 h, read-out: IZ. The essentials: as §2
Assay [13] concerns Proteus vulgaris. Kind of assay: Antibacterial activity against Proteus vulgaris NCIM 2027 at 200 ug/disk after 24 hrs by agar disk diffusion method. The conditions noted are these: NCIM 2027, 24 h, read-out: IZ. The essentials:
as §4

The subject of assay [14] is Radical scavenging activity. As to the kind of experiment: Antioxidant activity assessed as DPPH free radical scavenging activity at 100 uM after 20 mins. The essentials: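 DPPH scavenging: compound solutions were added to DPPH in dioxane/ethanol and kept at ambient temperature for 20 min. Absorbance was read at 517 nm. The test–control difference was expressed as percent DPPH radical scavenging.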

In assay [15] the test system is Proteus vulgaris. Kind of assay: Antibacterial activity against Proteus vulgaris NCIM 2027 at 100 ug/disk after 24 hrs by agar disk diffusion method. The conditions noted are these: NCIM 2027, 24 h, read-out: IZ. The essentials:
as §4

Assay [16] deals with Curvularia lunata. As to the kind of experiment: Antifungal activity against Curvularia lunata NCIM 716 after 48 hrs by microdilution susceptibility method. Particulars: NCIM 716, 48 h. The method in brief:
as §1

Assay [17] has as its system Staphylococcus aureus. As to the kind of experiment: Antibacterial activity against Staphylococcus aureus NCIM 5021 at 200 ug/disk after 24 hrs by agar disk diffusion method. Particulars: NCIM 5021, 24 h, read-out: IZ. The essentials: as §4
Assay [18] has as its system Bacillus subtilis. Kind of assay: Antibacterial activity against Bacillus subtilis NCIM 2063 after 24 hrs by microdilution susceptibility method. Particulars: NCIM 2063, 24 h. The method in brief: as §3
The subject of assay [19] is Bacillus subtilis. Kind of assay: Antibacterial activity against Bacillus subtilis NCIM 2063 at 100 ug/disk after 24 hrs by agar disk diffusion method. The conditions noted are these: NCIM 2063, 24 h, read-out: IZ. The essentials: as §4
The subject of assay [20] is Klebsiella pneumoniae. As to the kind of experiment: Antibacterial activity against Klebsiella pneumoniae NCIM 2957 at 200 ug/disk after 24 hrs by agar disk diffusion method. Particulars: NCIM 2957, 24 h, read-out: IZ. The method in brief: as §4
Assay [21] concerns Klebsiella pneumoniae. Kind of assay: Antibacterial activity against Klebsiella pneumoniae NCIM 2957 after 24 hrs by microdilution susceptibility method. Particulars: NCIM 2957, 24 h. The essentials:
as §3

Assay [22] has as its system Proteus vulgaris. Kind of assay: Antibacterial activity against Proteus vulgaris NCIM 2027 after 24 hrs by microdilution susceptibility method. Particulars: NCIM 2027, 24 h. The essentials:
as §3

Assay [23] concerns Fusarium solani. Kind of assay: Antifungal activity against Fusarium solani NCIM 1330 at 100 ug/disk after 48 hrs by agar disk diffusion method. The conditions noted are these: NCIM 1330, 48 h, read-out: IZ. The method in brief: as §2

≈ marks a conversion by molar mass, not a printed value.

With `NC1=NN=C(N)C1C(CC(=O)c1ccc(Cl)cc1)C(=O)c1ccc(Cl)cc1` (centres undefined), the MIC amounted to 200 µg/mL (≈ 496 µM) in [1]; 200 µg/mL (≈ 496 µM) in [3]; 100 µg/mL (≈ 248 µM) in assay [5]; 200 µg/mL (≈ 496 µM) in assay [16]; 100 µg/mL (≈ 248 µM) in assay [18]; 100 µg/mL (≈ 248 µM) in assay [21]. In addition, the MIC in [22] was 100 µg/mL (≈ 248 µM). In addition, the zone of inhibition at 200 µg/disc in assay [2] was found to be 33 mm; in assay [8] it was 36 mm; in assay [11] it was 32 mm; in assay [12], 37 mm; in [13], 28 mm; in [17] it was 33 mm. The zone of inhibition at 200 µg/disc in [20] came to 30 mm. Further, the zone of inhibition at 100 µg/disc was determined as 32 mm in assay [4]; 31 mm in assay [6]; 34 mm in [7]; 28 mm in assay [10]; 25 mm in [15]; 28 mm in assay [19]. Further, the zone of inhibition at 100 µg/disc in assay [23] was 33 mm. Besides, the inhibition was found to be 90.7% in assay [9] and 91.7% in assay [14].

Consider `N=C1ON=C(N)C1C(CS(=O)(=O)c1ccc(Cl)cc1)S(=O)(=O)c1ccc(Cl)cc1` (centres undefined), for which the minimal inhibitory concentration (MIC) in assay [1] worked out at 100 µg/mL (≈ 210 µM); in assay [3] it was 50 µg/mL (≈ 105 µM); in assay [5], 50 µg/mL (≈ 105 µM); in assay [16], 50 µg/mL (≈ 105 µM); in assay [18], 50 µg/mL (≈ 105 µM); in assay [21], 100 µg/mL (≈ 210 µM). Also, the minimum inhibitory concentration (MIC) in [22] came to 100 µg/mL (≈ 210 µM). For the same compound, the zone of inhibition at 200 µg/disc in [2] was 32 mm; in assay [8] it was 33 mm; in assay [11], 34 mm; in assay [12], 35 mm; in assay [13] it was 30 mm; in assay [17] it was 33 mm. For the same compound, the zone of inhibition at 200 µg/disc in [20] was found to be 29 mm. Further, the zone of inhibition at 100 µg/disc in assay [4] was found to be 29 mm; in assay [6], 32 mm; in assay [7] it was 31 mm; in assay [10], 26 mm; in assay [15], 28 mm; in assay [19], 31 mm. In addition, in assay [23], the zone of inhibition at 100 µg/disc is 33 mm. In addition, the results for the inhibition in assay [9] and in assay [14] were 95.4% and 94.5%, respectively.

As to `NC1=NN=C(N)C1C(CS(=O)(=O)c1ccc(Cl)cc1)S(=O)(=O)c1ccc(Cl)cc1` (centres undefined), the MIC was 200 µg/mL (≈ 421 µM) in assay [1]; 100 µg/mL (≈ 210 µM) in [3]; 25 µg/mL (≈ 52.6 µM) in [5]; 100 µg/mL (≈ 210 µM) in assay [16]; 25 µg/mL (≈ 52.6 µM) in assay [18]; 50 µg/mL (≈ 105 µM) in [21]. Besides, in assay [22], inhibition of growth (MIC) required 50 µg/mL (≈ 105 µM). In addition, the zone of inhibition at 200 µg/disc in assay [2] was 35 mm; in assay [8], 38 mm; in assay [11] it was 37 mm; in [12] it was 39 mm; in assay [13] it was 33 mm; in assay [17], 36 mm. The zone of inhibition at 200 µg/disc in assay [20] amounted to 32 mm. In addition, the zone of inhibition at 100 µg/disc in [4] was determined as 32 mm; in [6] it was 34 mm; in assay [7], 34 mm; in assay [10] it was 30 mm; in assay [15], 31 mm; in [19], 35 mm. Moreover, in [23], the zone of inhibition at 100 µg/disc amounted to 35 mm. The inhibition in [9] and in [14] was 92.4% in each case.

By MIC is commonly meant the smallest concentration in the dilution series that meets the test's criterion for growth inhibition. Lower therefore signals greater potency. A word on the inhibition: it is how much of the control response was suppressed.
